High-throughput results deposited in PubChem BioAssay by Sanford-Burnham Center for Chemical Genomics.
Apaf-1 act = activators of human Apaf-1 apoptosome; O14727; Apaf-1 apoptosome caspase-3 activation, DEVD-Rh110 fluorescence; active compounds read low; activity change, negative = activation, % at 20 µM; hit rate 0.31% among 330,000; AID 489031;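 active = activity change at or below -40% at 20 µM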
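system = biochemical Apaf-1 apoptosome reconstitution | buffer or medium = 20 mM HEPES pH 7.5 with CHAPS, BSA | also added = dATP and cytochrome c as apoptosome triggers, (Z-DEVD)2-Rh110 substrate | incubation = 30 min compound preincubation and 50 min reaction, both room temperature | measured by = fluorescence, 540 nm emission, 480 nm excitation | read-out basis = Caspase-3 cleavage activity downstream of Apaf-1 activation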
Rh110 act interf = counter-screen for Apaf-1 activators: fluorescence interference; fluorescence interference (activity change), % at 20 µM, hits read low; shares compounds with Apaf-1 act; 980 tested, under 10 active; AID 504616; Rh110 fluorescence interference, quenched caspase reaction, Ex480/Em540;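 active = mean activity change at or below -40% when tested at 20 µM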
Apaf-1 act conf = confirmation of human Apaf-1 activators; shares compounds with Apaf-1 act; reconstituted apoptosome caspase-3 activity, DEVD-Rh110 fluorescence; active compounds read low; activity change, negative = activation, % at 20 µM; hit rate 5% among 980; AID 504617;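 active = mean activity change at or below -40%, meaning activation of 40% or more, at 20 µM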
An asterisk follows results filed as active. Not all results are given here.

SMILES	Apaf-1 act	others
CNc1ccc2nc3ccccc3[n+](C)c2c1	88.9
CCCNC1=C(C)C(=O)C2=C(C1=O)C(COC(N)=O)[C@]1(OC)C3NC3CN21 (stereo partly drawn)	56.5
CCOC(=O)C(O)(c1ccc(N(C)C(=O)c2ccc(Cl)c(Cl)c2)cc1)C(F)(F)F (stereo not drawn)	-190.2*	Rh110 act interf=-2.0;Apaf-1 act conf=22.9
CCN(CC)c1ccc(N=Cc2c(O)n(-c3cc(OC)ccc3OC)c(=O)[nH]c2=O)cc1	48.5
CCCCCCCSc1cc(OC)c(CCN(C)C)cc1OC	56.3
CCOC(=O)c1c(NS(=O)(=O)c2ccccc2)n(CCCOC)c2nc3ccccc3nc12	96.5
CCCCCn1c(NC(=O)c2ccco2)c(C(=O)OCC)c2nc3ccccc3nc21	92.2
Cc1ccc(C[n+]2c(-c3ccc(C)cc3)cc(-c3ccc(C)cc3)cc2-c2ccc(C)cc2)cc1	78.5
CCN(CCO)c1ccc(N=Cc2c(O)n(C)c(=S)[nH]c2=O)cc1	51.2
CCCOC(=O)c1ccc(-[n+]2c(-c3ccccc3)cc(-c3ccccc3)cc2-c2ccccc2)cc1	47.4
Clc1ccc(C(c2ccc(Cl)cc2)n2cc[n+](CC(OCc3ccc(Cl)cc3Cl)c3ccc(Cl)cc3Cl)c2)cc1 (stereo not drawn)	89.5
C=CCn1c(O)c(C(C)=Nc2ccc(C(=O)O)cc2)c(=O)[nH]c1=O	-77.3*	Rh110 act interf=-1.5;Apaf-1 act conf=12.5
Nc1cncc(C(=O)O)c1	40.8
CCOc1ccc(Cl)cc1CNCCc1ccc(F)cc1	-43.7*	Rh110 act interf=-1.1;Apaf-1 act conf=11.4
c1ccc(-c2[nH]c[n+](CC3CO3)c2-c2ccccc2)cc1 (stereo not drawn)	51.1
O=c1cc(C2CCNCC2)[nH][nH]1	58.0
COCCNC(=O)c1c(NC(=O)c2ccc(Br)o2)n(Cc2ccccc2)c2nc3ccccc3nc12	67.3
CNCCc1nc(N)n[nH]1	-73.9*	Rh110 act interf=4.0;Apaf-1 act conf=11.9
C[C@]12CC[C@H](OS(=O)(=O)O)CC1=CC[C@@H]1[C@@H]2CC[C@]2(C)C(=O)CC[C@@H]12	4.6
O=c1[nH]c2ccccc2n1C1CCN(CCCC(c2ccc(F)cc2)c2ccc(F)cc2)CC1	55.6
Cc1c(C(=O)Nc2ccccc2)cc(-c2ccccc2)n1CCCN1CCOCC1	-201.2*	Rh110 act interf=-1.8;Apaf-1 act conf=9.7
Nc1c(C(=O)NC2CCCC2)c2nc3ccccc3nc2n1CC1CCCO1 (stereo not drawn)	94.4
c1cncc(C2Nc3cccc4cccc(c34)N2)c1	42.1
CC[C@@H]1C(=O)OC[C@@H]1Cc1cncn1C	-0.1
NC(N)=N/N=C/c1ccc(N(c2ccccc2)c2ccccc2)cc1	61.5
